Assay results from ChEMBL document CHEMBL1811904, “Preventive oral treatment with resveratrol pro-prodrugs drastically reduce colon inflammation in rodents” (J Med Chem, 2010).
Active and inactive are the calls of the source. No cut-off for these calls is given here.

Key:
CCD-18Co [1] = assay: Antiinflammatory activity in human CCD-18Co cells assessed as inhibition of IL1beta-induced PGE2 production at 2.5 to 25 uM after 18 hrs; assay type: functional, cell-based
CCD-18Co [2] = assay: Antiinflammatory activity in human CCD-18Co cells assessed inhibition of IL1beta-induced PGE2 production at 1 to 7.5 uM after 18 hrs; assay type: functional, cell-based
[3] = Cytotoxicity against human CCD-18Co cells at >10 uM after 8 hrs by MTT assay; assay type: cell-based
Mus musculus [4] = assay: (§1) Antiinflammatory activity in C57BL/6J mouse model of DSS-induced colon inflammation assessed as reduction of colon MIP1gamma level at 2.1 mg/kg/day, po for 21 days followed by compound dosing for 8 days co-administered with DSS followed by 2.1 mg/kg/day, po dosing for 6 days in absence of DSS measured on days 29 and day 35 by chemiluminescence assay; assay type: functional, organism-based
Method in brief: (§2)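 After 21 days of chow with compound at 2.1 mg/kg day and 8 days of 1% DSS, distal colon mucosa (40 mg) homogenized in PBS with protease inhibitors and spun 15,000g, 30 min, 4 °C. Supernatants pooled per group to 300 µg protein and run on a 40-cytokine mouse inflammation antibody array. Chemiluminescent detection, densitometry; duplicate measurements.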

Mus musculus [5] = assay: as §1, with “IL6” for “MIP1gamma”; assay type: functional, organism-based; method in brief: as §2
Mus musculus [6] = assay: (§3) Increase in Clostridia count in C57BL/6J mouse distal colon mucosa with DSS-induced colon inflammation at 2.1 mg/kg/day, po for 21 days followed by compound dosing for 8 days co-administered with DSS followed by 2.1 mg/kg/day, po dosing for 6 days in absence of DSS by fecal microbiota analysis relative to control; assay type: functional, organism-based
Method in brief: (§4)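 Fecal samples collected on days 0, 21 (before DSS) and 29 (after 8 days of 1% DSS) from mice fed 2.1 mg/kg day compound in chow. Bifidobacteria, lactobacilli, clostridia, enterobacteria and E. coli counted; ANOVA with Tukey post-hoc, mean ± SD.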

Mus musculus [7] = assay: as §1, with “TNFRp55” for “MIP1gamma”; assay type: functional, organism-based; method in brief: as §2
Mus musculus [8] = assay: as §1, with “MIG” for “MIP1gamma”; assay type: functional, organism-based; method in brief: as §2
Caco-2 = assay: Metabolic stability in human Caco2 cells after 6 hrs by LC-MS-MS analysis; assay type: ADME, cell-based; settings: caco-2, 6 h
Method in brief: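 Compounds incubated with human colon Caco-2 cells; cell media sampled at 6 h and analyzed by LC-MS-MS for parent compound and hydrolysis/conjugation products.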

Mus musculus [9] = assay: Effect on body weight in C57BL/6J mouse model of DSS-induced colon inflammation at 2.1 mg/kg/day, po for 21 days followed by compound dosing for 8 days co-administered with DSS followed by 2.1 mg/kg/day, po dosing for 6 days in absence of DSS measured on days 29 and day 35; assay type: functional, organism-based
Method in brief: (§5)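 Diet supplemented at 2.1 mg/kg day for 21 days before 8 days of 1% DSS in sterilized drinking water ad libitum; n=10 per group. Body weight followed through DSS and recovery phases; DAI combines stool blood, stool consistency and weight loss. ANOVA with Tukey post-hoc, mean ± SD.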

Mus musculus [10] = assay: as §3, with “Lactobacilli” for “Clostridia”; assay type: functional, organism-based; method in brief: as §4
Mus musculus [11] = assay: as §1, with “in disease activity index” for “of colon MIP1gamma level”, “35” for “35 by chemiluminescence assay”; assay type: functional, organism-based; method in brief: as §5
Mus musculus [12] = assay: as §1, with “preservation” for “reduction”, “mucosal architecture” for “colon MIP1gamma level”, “35” for “35 by chemiluminescence assay”; assay type: functional, organism-based
Method in brief: (§6)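 Standard chow with compound at 2.1 mg/kg day for 21 days, then 1% DSS in sterilized drinking water ad libitum for the last 8 days (29 days total); n=10 per group, with control and DSS-only groups. Distal colon sections stained with hematoxylin and eosin and scored by Araki system: 0-4 each for surface epithelial loss, crypt destruction, inflammatory cell infiltration (max 12); mean ± SEM, Kruskal-Wallis then Mann-Whitney.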

Mus musculus [13] = assay: Antiinflammatory activity in C57BL/6J mouse model of DSS-induced colon inflammation assessed as reduction in disease activity index at 2.1 mg/kg/day, po for 8 days co-administered with DSS measure on day 8; assay type: functional, organism-based
Method in brief: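 No pre-feeding: compound co-administered with 1% DSS in drinking water for 8 days at 2.1 mg/kg day; n=14 per group, with DSS-only and untreated control groups. DAI scored from stool blood, stool form and weight loss.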

Mus musculus [14] = assay: as §3, with “Reduction” for “Increase”, “Escherichia coli” for “Clostridia”; assay type: functional, organism-based; method in brief: as §4
Mus musculus [15] = assay: as §3, with “Bifidobacterial” for “Clostridia”; assay type: functional, organism-based; method in brief: as §4
Mus musculus [16] = assay: as §1, with “reduction in morphological signs” for “reduction”, “cell damage” for “colon MIP1gamma level”, “35” for “35 by chemiluminescence assay”; assay type: functional, organism-based; method in brief: as §6
Stomach = assay: Stability in C57BL/6J mouse stomach at 84 mg/kg administered through intragastric route measured after 8 hrs by HPLC-MS-MS analysis; assay type: ADME, organism-based; design: dose 84 mg/kg, route intragastric; settings: in vivo, po
Method in brief: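 Healthy mice given 84 mg/kg by intragastric probe in ethanol:water (5:95, v:v); n=24 per group, three killed at each of 0.25, 0.5, 1, 2, 4, 8, 12 and 24 h. Stomach contents analyzed by HPLC-MS-MS for parent compounds and metabolites; AUC and Cmax derived.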

CCD-18Co [17] = assay: Antiinflammatory activity in human CCD-18Co cells assessed inhibition of IL1beta-induced PGE2 production at 1 uM after 18 hrs; assay type: functional, cell-based

Stability (Stomach) | Structure (SMILES) | inhibition (CCD-18Co [1]) | inhibition (CCD-18Co [2]) | Activity [3] | Activity (Mus musculus [4]) | Activity (Mus musculus [5]) | Activity (Mus musculus [6]) | Activity (Mus musculus [7]) | Activity (Mus musculus [8]) | Stability (Caco-2) | Activity (Mus musculus [9]) | Activity (Mus musculus [10]) | Activity (Mus musculus [11]) | Activity (Mus musculus [12]) | Activity (Mus musculus [13]) | Activity (Mus musculus [14]) | Activity (Mus musculus [15]) | Activity (Mus musculus [16]) | inhibition (CCD-18Co [17])
 | OC[C@H]1O[C@@H](Oc2ccc(/C=C/c3cc(O)cc(O[C@@H]4O[C@H](CO)[C@@H](O)[C@H](O)[C@H]4O)c3)cc2)[C@H](O)[C@@H](O)[C@@H]1O | inactive |  |  |  |  |  |  |  |  |  |  |  |  |  |  |  |  | 
 | CCCCCCCCCCCC(=O)OC[C@H]1O[C@@H](Oc2cc(O)cc(/C=C/c3ccc(O)cc3)c2)[C@H](O)[C@@H](O)[C@@H]1O |  | Active | Toxic |  |  |  |  |  |  |  |  |  |  |  |  |  |  | 
 | CCCC(=O)OC[C@H]1O[C@@H](Oc2cc(O)cc(/C=C/c3ccc(O)cc3)c2)[C@H](O)[C@@H](O)[C@@H]1O |  | Active |  | Active | Active | Active | Active | Active | Stable | Active | Active | Active | Active | inactive | Active | Active | Active | 
 | OC[C@H]1O[C@@H](Oc2cc(/C=C/c3ccc(O)cc3)cc(O[C@@H]3O[C@H](CO)[C@@H](O)[C@H](O)[C@H]3O)c2)[C@H](O)[C@@H](O)[C@@H]1O | inactive |  |  | Active | Active |  | Active | Active |  | inactive | inactive | inactive | Active | inactive |  | inactive | Active | 
Stable | Oc1ccc(/C=C/c2cc(O)cc(O)c2)cc1 [RESVERATROL] | Active |  |  | Active | Active | Active | Active | Active | Stable | inactive | inactive | inactive | Active | inactive | Active | inactive | Active | Active
 | CCCCCCCC(=O)OC[C@H]1O[C@@H](Oc2cc(O)cc(/C=C/c3ccc(O)cc3)c2)[C@H](O)[C@@H](O)[C@@H]1O |  | Active |  | Active | Active | Active | Active | Active | Stable | Active | Active | Active | Active | inactive | Active | Active | Active | 
 | CCCCCCCCCCCCCCCCCC(=O)OC[C@H]1O[C@@H](Oc2cc(O)cc(/C=C/c3ccc(O)cc3)c2)[C@H](O)[C@@H](O)[C@@H]1O |  | Active | Toxic |  |  |  |  |  |  |  |  |  |  |  |  |  |  | 
 | OC[C@H]1O[C@@H](Oc2cc(O)cc(/C=C/c3ccc(O)cc3)c2)[C@H](O)[C@@H](O)[C@@H]1O | inactive |  |  | Active | Active |  | Active | Active |  | inactive | inactive | inactive | Active | inactive |  | inactive | Active | 
 | CCCCCCCCCCCCCCCC(=O)OC[C@H]1O[C@@H](Oc2cc(O)cc(/C=C/c3ccc(O)cc3)c2)[C@H](O)[C@@H](O)[C@@H]1O |  | Active | Toxic |  |  |  |  |  |  |  |  |  |  |  |  |  |  | 
 | OC[C@H]1O[C@@H](Oc2ccc(/C=C/c3cc(O)cc(O)c3)cc2)[C@H](O)[C@@H](O)[C@@H]1O | Active |  |  |  |  |  |  |  |  |  |  |  |  |  |  |  |  | 
